Bioassay records deposited in PubChem BioAssay by Johns Hopkins Ion Channel Center.
Shown are actives, neighbours in structure and some others; about 2.3% of the full set was active somewhere.
TRPC4 PAM: allosterically enhances the mouse TRPC4 cation channel; Q9QUQ5; HEK293 TRPC4beta/mu-opioid, DAMGO EC20, Fluo-4 Ca2+ flux; hits give high values; B-score at 10 µM; hit rate 0.42% among 310,000; AID 2227;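 active = B-score of calcium response area above 5 SD of library B-scores, with initial fluorescence ratio within 5 SD of library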;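 also: B-score of integrated fluorescence ratio over time as area under calcium response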
TRPC6 inhibitor: mouse TRPC6 channel inhibition | B-score at 10 µM | HEK293-TRPC6, membrane potential dye, ACh-evoked depolarization; hits give low values | hit rate 1.1% among 310,000 | Q61143;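 active = B-score under library mean minus 3 SD, initial fluorescence not abnormally high, positive integrated signal ratio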;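 also: B-score derived from integrated fluorescence ratio over the kinetic read; more negative B-score means stronger inhibition of depolarization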
Target sequence (Q61143 whole entry, looked up): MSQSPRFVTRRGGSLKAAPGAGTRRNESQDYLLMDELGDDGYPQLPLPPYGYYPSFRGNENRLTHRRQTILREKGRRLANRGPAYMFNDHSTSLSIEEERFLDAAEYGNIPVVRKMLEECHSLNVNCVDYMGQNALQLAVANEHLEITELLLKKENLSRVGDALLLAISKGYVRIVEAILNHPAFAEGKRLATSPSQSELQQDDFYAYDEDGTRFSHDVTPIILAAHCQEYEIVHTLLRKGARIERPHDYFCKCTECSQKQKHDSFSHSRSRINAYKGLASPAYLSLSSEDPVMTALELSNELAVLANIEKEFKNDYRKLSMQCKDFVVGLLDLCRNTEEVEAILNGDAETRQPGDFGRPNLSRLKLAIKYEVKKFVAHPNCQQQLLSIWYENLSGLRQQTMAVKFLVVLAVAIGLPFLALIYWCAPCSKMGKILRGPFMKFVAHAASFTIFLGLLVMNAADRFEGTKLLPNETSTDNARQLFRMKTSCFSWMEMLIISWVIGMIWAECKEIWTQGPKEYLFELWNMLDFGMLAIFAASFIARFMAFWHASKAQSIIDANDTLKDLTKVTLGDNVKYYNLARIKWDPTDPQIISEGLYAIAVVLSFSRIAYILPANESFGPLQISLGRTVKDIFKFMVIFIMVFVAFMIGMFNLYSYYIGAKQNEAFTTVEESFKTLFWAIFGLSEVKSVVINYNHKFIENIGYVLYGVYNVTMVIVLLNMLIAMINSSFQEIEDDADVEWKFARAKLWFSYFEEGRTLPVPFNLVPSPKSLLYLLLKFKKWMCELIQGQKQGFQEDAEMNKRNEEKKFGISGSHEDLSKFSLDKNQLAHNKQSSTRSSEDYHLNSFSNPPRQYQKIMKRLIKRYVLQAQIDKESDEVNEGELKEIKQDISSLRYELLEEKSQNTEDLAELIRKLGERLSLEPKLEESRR
TRPC4 inh: TRPC4 (mouse) channel inhibition. Q9QUQ5. HEK293 TRPC4beta/mu-opioid, DAMGO-evoked Fluo4 calcium flux; hits give low values. B-score at 10 µM. hit rate 0.39% among 300,000;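 active = B-score over 3 SD under the library average, no early fluorescence shift, positive overall ratio signal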
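Signal: kinetic Fluo4 fluorescence imaging of calcium influx. Material: stable TRPC4beta/mu-opioid receptor HEK293 cells. Probe or stimulus: DAMGO in two steps, submaximal then maximal.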
TRPC6 activator: activates the mouse TRPC6 cation channel. HEK293-TRPC6 membrane potential dye fluorescence; hits give high values. B-score at 10 µM. hit rate 0.13% among 310,000;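 active = B-score of the integrated fluorescence ratio above library mean plus 3 SD, and starting fluorescence ratio within library mean plus 5 SD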;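 also: higher score means more depolarization so channel activation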
TRPC4 act: TRPC4 (mouse) channel activation | Q9QUQ5 | HEK293 TRPC4beta/mu-opioid, Fluo4 calcium fluorescence; hits give high values | B-score at 10 µM | hit rate 0.49% among 310,000 | AID 2237;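 active = B-score above 5 SD of library B-scores, and initial fluorescence ratio not above library mean plus 5 SD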;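 also: positive B-score marks a calcium rise read as TRPC4 activation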
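System: HEK293 cells stably co-expressing mouse TRPC4beta and mu-opioid receptor; Schedule: Fluo4 dye loading 45 min at room temperature, 110 s recording; Detection: Fluo4 fluorescence, kinetic; Evaluation: B-scored integrated calcium fluorescence ratio; Controls: buffer (low) and maximal DAMGO (high).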
TRPC4 sel inh 2: second check of whether TRPC6 inhibitors also affect mouse TRPC4 | shares compounds with TRPC6 inhibitor | HEK293 TRPC4/MOR, membrane potential dye fluorescence; channel activated by saturating DAMGO dose | inhibition, % at 10 µM | hit rate 42% among 920 | AID 2776;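 active = compounds whose fluorescence signal differed from control wells by over 3 SD, either direction, in both duplicate plates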
TRPC4 spec: selectivity of TRPC6 inhibitors: effect on mouse TRPC4 | activity change, negative = inhibition, % at 10 µM | hit rate 61% among 920 | AID 2777 | HEK293 TRPC4/mu-opioid, membrane potential fluorescence | shares compounds with TRPC6 inhibitor;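 active = rise or fall in signal beyond 3 SD of buffer-only wells in both replicate plates, either sign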;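 also: integrated kinetic ratio of fluorescence range over baseline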
HEK293 MPD ctr 2-1: second check of TRPC6 inhibitor effects in parental HEK293 cells | shares compounds with TRPC6 inhibitor | parental HEK293 membrane potential dye fluorescence; maximal acetylcholine challenge after compound addition | signal change vs control, % at 10 µM | hit rate 31% among 920;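 active = membrane potential signal moving either way by over 3 SD of the maximum-effect control, in both duplicate plates, meaning non-specific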
HEK293 MPD ctr-1: parental HEK293 nonspecific activity of TRPC6 inhibitors. shares compounds with TRPC6 inhibitor. parental HEK293 membrane potential dye fluorescence. membrane potential signal change, % at 10 µM. hit rate 60% among 920. AID 2780;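 active = membrane potential signal shifting up or down by more than 3 SD of buffer-only wells, on both duplicate plates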
HEK293 MPD ctr-2: parental HEK293 nonspecific activity of TRPC6 modulators; membrane potential dye fluorescence; hit rate 51% among 2,400; membrane potential signal change, % at 10 µM; shares compounds with TRPC6 inhibitor;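 active = membrane potential signal moves up or down beyond 5 SD from buffer-only wells, on both duplicate plates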
HEK293 MPD ctr 2-2: parental HEK293 nonspecific activity of TRPC6 modulators, second screen; hit rate 14% among 2,400; shares compounds with TRPC6 inhibitor; inhibition, % at 10 µM; membrane potential dye fluorescence; after compound, maximal acetylcholine stimulation;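 active = membrane potential signal drops by more than 5 SD from the mean control signal, in both duplicate plates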;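 also: plate controls were acetylcholine ECmax control wells for no effect and buffer only wells for full effect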
TRPC4/MOR mod: selectivity of TRPC6 modulators against mouse TRPC4. percent change from control (negative = decrease, positive = increase), % at 10 µM. hit rate 69% among 2,400. HEK293 TRPC4/mu-opioid, membrane potential fluorescence. shares compounds with TRPC6 inhibitor;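 active = membrane potential signal moved up or down beyond 5 SD of buffer control wells, in both duplicate plates, actives on both sides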;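 also: plate controls were assay buffer wells for no effect and DAMGO maximal-effect wells for full effect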
TRPC4 ctr inh 2: mouse TRPC4 off-target activity of TRPC6 modulators, second screen | shares compounds with TRPC6 inhibitor | HEK293 TRPC4/mu-opioid, membrane potential dye fluorescence; stimulated with maximal-effect DAMGO | inhibition, % at 10 µM | hit rate 55% among 2,400 | AID 488928;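 active = drop in membrane potential signal beyond 5 SD of the control wells in both duplicate plates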;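 also: TRPC4 counter screen for TRPC6 hits run under conditions tuned for TRPC6 not TRPC4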
TRPC6 block conf: mouse TRPC6 inhibitor confirmation. AID 488960. inhibition, % at 10 µM. hit rate 43% among 3,300. shares compounds with TRPC6 inhibitor. HEK293-TRPC6, membrane potential dye, ACh-evoked depolarization;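 active = fluorescence ratio falls more than 5 SD below the full-stimulation control mean, in both duplicate runs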;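 also: integrated fluorescence ratio of peak minus minimum over baseline after agonist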
TRPC6 act confirm: confirmation of mouse TRPC6 activators; shares compounds with TRPC6 inhibitor; HEK293-TRPC6 membrane potential dye fluorescence, FDSS; activation, % at 10 µM; hit rate 11% among 2,800;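 active = ratio signal rise beyond 5 SD above unstimulated control wells' mean, seen in both duplicate runs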;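 also: plate controls were buffer EC0 wells for no effect and acetylcholine ECmax response for full effect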
* marks the source's active call; other numbers are inactive results.

Screening O=C(NC12CC3CC(CC(C3)C1)C2)c1ccc([N+](=O)[O-])cc1 returned TRPC4 PAM inactive, TRPC6 inhibitor inactive, TRPC4 inh inactive, TRPC6 activator inactive and TRPC4 act inactive.
CC(=O)N1CC(C)Oc2ccc(S(=O)(=O)Nc3ccc(Cl)cn3)cc21 (stereo not drawn) was read as TRPC4 PAM inactive, TRPC6 inhibitor inactive, TRPC4 inh inactive, TRPC6 activator inactive and TRPC4 act inactive.
For CCC(C)NCCOCCOc1ccc(Cl)c2ccccc12 (stereo not drawn) the results were TRPC4 PAM inactive, TRPC6 inhibitor inactive, TRPC4 inh inactive, TRPC6 activator inactive and TRPC4 act inactive.
N#CCc1nn(-c2ccccc2)c2ncnc(N)c12 was read as TRPC4 PAM inactive, TRPC6 inhibitor inactive, TRPC4 inh inactive, TRPC6 activator inactive and TRPC4 act inactive.
For CCCc1cc(NCCCN(C)C)n2c(nc3ccccc32)c1C#N the results were TRPC4 PAM inactive, TRPC6 inhibitor -6.78*, TRPC4 inh inactive, TRPC6 activator inactive, TRPC4 act inactive, TRPC4 sel inh 2 62.0%*, TRPC4 spec -36.0%*, HEK293 MPD ctr 2-1 42.5%*, HEK293 MPD ctr-1 -454.0%*, TRPC6 block conf 63.3%* and TRPC6 act confirm inactive.
`CN1CCN(c2ccc(Nc3ccnc4cc(Cl)ccc34)cc2)CC1` gave TRPC4 PAM inactive, TRPC6 inhibitor -6.4*, TRPC4 inh inactive, TRPC6 activator inactive, TRPC4 act inactive, HEK293 MPD ctr-2 -106.5%*, HEK293 MPD ctr 2-2 inactive, TRPC4/MOR mod -24.5%*, TRPC4 ctr inh 2 52.0%*, TRPC6 block conf 46.0%* and TRPC6 act confirm inactive.
For Cc1ccc(C)c(NC(=O)CN(C)C(=O)c2ccccc2OCc2ccccc2Cl)c1 the results were TRPC4 PAM inactive, TRPC6 inhibitor inactive, TRPC4 inh inactive, TRPC6 activator inactive and TRPC4 act inactive.
Screening CN(C)CCCNc1oc(-c2cccc(Cl)c2)nc1C#N returned TRPC4 PAM inactive, TRPC6 inhibitor -6.85*, TRPC4 inh inactive, TRPC6 activator inactive, TRPC4 act inactive, TRPC4 sel inh 2 inactive, TRPC4 spec inactive, HEK293 MPD ctr 2-1 inactive, HEK293 MPD ctr-1 inactive, TRPC6 block conf inactive and TRPC6 act confirm inactive.
`CC(C)(C)c1ccc(OC(=O)CN2C(=O)C3C4CCC(C4)C3C2=O)cc1` (stereo not drawn) gave TRPC4 PAM inactive, TRPC6 inhibitor -5.86*, TRPC4 inh inactive, TRPC6 activator inactive, TRPC4 act inactive, HEK293 MPD ctr-2 inactive, HEK293 MPD ctr 2-2 inactive, TRPC4/MOR mod inactive, TRPC4 ctr inh 2 inactive, TRPC6 block conf inactive and TRPC6 act confirm inactive.
`O=C(CN(C(=O)CCC(=O)Nc1ccccn1)C1CCCC1)NCc1ccccc1` gave TRPC4 PAM inactive, TRPC6 inhibitor inactive, TRPC4 inh inactive, TRPC6 activator inactive and TRPC4 act inactive.
Screening COc1ccccc1OCC(O)Cn1c(=N)n(Cc2ccccc2)c2ccccc21 (stereo not drawn) returned TRPC4 PAM inactive, TRPC6 inhibitor -6.41*, TRPC4 inh inactive, TRPC6 activator inactive, TRPC4 act inactive, HEK293 MPD ctr-2 122.0%*, HEK293 MPD ctr 2-2 inactive, TRPC4/MOR mod 46.0%*, TRPC4 ctr inh 2 102.0%* and TRPC6 block conf 51.5%*.
Screening CC(NC(=O)CC1CCCCC1)c1ccccc1 (stereo not drawn) returned TRPC4 PAM inactive, TRPC6 inhibitor inactive, TRPC4 inh inactive, TRPC6 activator inactive and TRPC4 act inactive.
c1ccc(-c2csc(Nc3cccnc3)n2)nc1 was read as TRPC4 PAM inactive, TRPC6 inhibitor -6.03*, TRPC6 activator inactive, TRPC4 act inactive, HEK293 MPD ctr-2 -84.5%*, HEK293 MPD ctr 2-2 inactive, TRPC4/MOR mod -17.5%*, TRPC4 ctr inh 2 inactive, TRPC6 block conf inactive and TRPC6 act confirm inactive.
CCn1cc(/C=C(\NC(=O)c2ccc(OC)cc2)C(=O)N2CCOCC2)c2ccccc21 was read as TRPC4 PAM inactive, TRPC6 inhibitor inactive, TRPC4 inh inactive, TRPC6 activator inactive and TRPC4 act inactive.
For Cc1ccc(-n2ncc3c(SCC(=O)Nc4cc(C)on4)ncnc32)c(C)c1 the results were TRPC4 PAM inactive, TRPC6 inhibitor inactive, TRPC4 inh inactive, TRPC6 activator inactive and TRPC4 act inactive.
Screening CCOC(=O)C1=C(O)c2ccccc2C(=O)/C1=C\c1ccc(CC)cc1 returned TRPC4 PAM inactive, TRPC6 inhibitor inactive, TRPC4 inh inactive, TRPC6 activator 14.8*, TRPC4 act inactive, HEK293 MPD ctr-2 551.5%*, HEK293 MPD ctr 2-2 inactive, TRPC4/MOR mod 129.5%*, TRPC4 ctr inh 2 inactive, TRPC6 block conf inactive and TRPC6 act confirm 182.0%*.
